Rows were chosen to be rich in hits. Some 0.55% of all compounds tested hit in one or more screens of this group.
V1aR counter: agonists of human V1a receptor, primary screen, counter-screen for OXTR agonist project, fluorescence, CHO-V1R cells; Fluo-8 calcium fluorescence, agonist mode; 0% DMSO, 100% 3 nM vasopressin; activation, % at 3 µM; actives 0.25% (n = 320,000); AID 2797, 2010; Vasopressin V1a receptor (Homo sapiens), P37288;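 active = activation above the mean activation of all tested compounds plus 3 SD, per screening run, cut at about 20% in these data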;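 also: signal is peak over basal fluorescence ratio across a 100 second FLIPR read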
Target sequence (P37288 whole entry, looked up): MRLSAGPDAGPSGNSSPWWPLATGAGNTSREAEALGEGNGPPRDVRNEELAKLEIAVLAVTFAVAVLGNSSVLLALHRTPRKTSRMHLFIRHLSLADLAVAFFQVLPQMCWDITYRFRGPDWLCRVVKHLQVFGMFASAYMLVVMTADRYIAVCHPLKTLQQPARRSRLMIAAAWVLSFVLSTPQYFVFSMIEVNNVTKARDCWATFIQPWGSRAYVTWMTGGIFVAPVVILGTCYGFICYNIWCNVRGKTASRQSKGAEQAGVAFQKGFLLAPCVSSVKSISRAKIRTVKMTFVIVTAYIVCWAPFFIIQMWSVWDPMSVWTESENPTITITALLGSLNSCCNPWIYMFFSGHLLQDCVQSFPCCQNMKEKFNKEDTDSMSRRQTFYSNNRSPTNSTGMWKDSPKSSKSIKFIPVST
OXTR potentiate: human OXTR potentiators, primary screen, fluorescence, CHO-OTR cells, Fluo-8 calcium; Fluo-8 calcium fluorescence, potentiator mode; 0% = oxytocin EC15, 100% = EC100; Oxytocin receptor (Homo sapiens), P30559; activation, % at 3 µM; actives 0.061% (n = 320,000);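 active = activation above that plate's cutoff, the mean activation of tested compounds plus 3 SD, cut at about 6.6% in these data, passing the limit was not always enough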
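assay system = CHO-OTR cells, human receptor | schedule = compound 6 min at room temperature before oxytocin, 100 s read | detection = Fluo-8 intracellular calcium fluorescence, ex 470-495, em 515-575 nm | evaluation = normalized max/min fluorescence ratio, % activation | control set = EC15 oxytocin alone as 0%, 75 nM oxytocin (EC100) as 100%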
OXTR ag: human OXTR agonists, primary screen, fluorescence, CHO-OTR cells, Fluo-8 calcium. Oxytocin receptor (Homo sapiens), P30559. Fluo-8 calcium fluorescence; normalized: DMSO 0%, oxytocin 100%. activation, % at 3 µM. actives 0.32% (n = 320,000);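 active = activation above the mean of all tested compounds plus 3 SD, cutoff set per screening run, cut at about 20% in these data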;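 also: peak over basal fluorescence ratio from a 100 s FLIPR kinetic read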
zfTRPN1 agonist: zebrafish TRPN1 channel agonists, primary screen, cell-based, HEK293, calcium fluorescence; HEK293 zebrafish TRPN1-YFP, Fluo-8 calcium fluorescence; 100% = response to 87 µM carbachol; activation, % at 3 µM; actives 0.18% (n = 220,000); AID 1424, 2008;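 active = activation above its plate's cutoff, the mean activation of test wells on that plate plus 3 SD, cut at about 19% in these data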
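Assay system: Zebrafish TRPN1-YFP in HEK293 cells | Incubation: Dye loading 1 h at 37 °C, then 30 min room temperature | Measured by: Kinetic Fluo-8 fluorescence, ex 470-495, em 515-575 nm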
TRPML3 agonist: human TRPML3 channel agonists, primary screen, cell-based, HEK293 TRPML3-YFP, Fluo-8 calcium fluorescence, 3 µM; activation, % at 3 µM; Mucolipin-3 (Homo sapiens), Q8TDD5; actives 0.29% (n = 220,000); 100% = the carbachol control signal;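 active = activation above its plate's cutoff, the mean activation of the plate's test wells plus 3 SD, cut at about 12% in these data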
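Test system: HEK293 cells stably carrying human TRPML3-YFP; Doses: single dose, 3 µM final nominal compound, 0.3% DMSO final; Schedule: dye loading 1 h 37 °C then 30 min ambient, 125 s read; Technique: Fluo-8 calcium fluorescence; Benchmarks: high control carbachol 87 µM, low control DMSO.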
OXTR pot cf: human OXTR potentiators, confirmation, fluorescence, CHO-OTR cells, triplicate; shares compounds with OXTR potentiate; Fluo-8 calcium fluorescence, potentiation; scaled from low-dose to maximal oxytocin; activation, % at 3 µM; 180 tested, under 10 active; AID 434985, 2010;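 active = mean percent activation over triplicates above a cutoff set from solvent-only control plates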;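 also: compounds tested in the presence of an EC15 dose of oxytocin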
Hits are given with their value; i = inactive; nt = not tested or not shown.

SMILES | V1aR counter | OXTR potentiate | OXTR ag | zfTRPN1 agonist | TRPML3 agonist | OXTR pot cf
CS(=O)(=O)Nc1ccc(C(=O)NCc2ccccn2)cc1 | i | i | i | i | i | nt
CCOc1cc(/C=C2\SC(=S)N(NS(=O)(=O)c3ccc(C)cc3)C2=O)ccc1O | i | i | i | nt | nt | nt
Cc1cc(NC(=O)CCc2ccccc2)c([N+](=O)[O-])cc1C | i | i | i | i | i | nt
CCOC(=O)c1c(C)nc2c(c1-c1cc(OC)c(OC)c(OC)c1)C(=O)c1ccccc1-2 | i | 11 | i | i | i | i
CCCCn1c(N)c(N(CC)C(=O)c2ccc(-c3ccc(Cl)cc3)o2)c(=O)[nH]c1=O | i | 12 | i | nt | nt | i
CCOC(=O)C1=C(C)Nc2nc(SCC(=O)OC)nn2C1c1cc(F)cc(F)c1 (stereo unspecified) | i | 11 | i | i | i | i
C[C@H](CO)N1C[C@H](C)[C@@H](CN(C)C(=O)Nc2ccc(C(F)(F)F)cc2)Oc2c(cccc2N(C)C)C1=O | i | 12 | i | nt | nt | i
O=C(O)c1ccc(N2C(=O)c3cccnc3C2=O)cc1 | i | i | i | i | i | nt
COC(=O)c1ccc(NC(C)=O)cc1O | nt | nt | nt | i | i | nt
CC(Oc1cccc(Cl)c1)C(=O)Nc1ccc(S(=O)(=O)NC2=NCCCCC2)cc1 (stereo unspecified) | i | i | i | nt | nt | nt
CC(=O)c1ccc(OCC(=O)Nc2cccc(S(=O)(=O)N3CCCC3)c2)cc1 | i | i | i | nt | nt | nt
O=C(c1cc(F)ccc1F)C1CCCN(C(=O)c2ccc3nccnc3c2)C1 (stereo unspecified) | i | i | i | nt | nt | nt
COC(=O)Cn1c(=NC(=O)CSCC(=O)NC2CCCCC2)sc2cc(OC)ccc21 | i | 17 | i | i | i | i
CCN(CC)c1ccc2cc(-c3nnc(-c4ccc(Br)cc4)o3)c(=O)oc2c1 | nt | nt | nt | i | i | nt
CCn1c(=O)ccc2cc([N+](=O)[O-])ccc21 | i | i | i | i | i | nt
CCOC(=O)c1c(C)[nH]c(C(=O)CN2C(=O)NC3(CCCC3)C2=O)c1C | i | 6.3 | i | i | i | i
COc1ccc(-c2nnc(Nc3ccc(OC)c(C(=O)N4CCCCC4)c3)c3ccccc23)cc1 | i | 13 | i | i | i | i
CC(C)(C)N(NC(=O)c1ccccc1)C(=O)c1ccc(C(=O)N(NC(=O)c2ccccc2)C(C)(C)C)cc1 | i | i | i | i | i | nt
Cc1ccccc1-c1nc(CN(C)C(C)c2ccon2)c(C)o1 (stereo unspecified) | i | 13 | i | i | i | i
COc1cc(/C=C2\SC(=S)N(NC(=O)c3ccncc3)C2=O)ccc1O | i | i | i | i | i | nt
CC(C)c1ccc(N(CC(=O)NCc2cccnc2)S(=O)(=O)c2ccccc2)cc1 | i | i | i | nt | nt | nt
CC(C)CN(C(=O)CSc1nnc2ccccn12)C1CCS(=O)(=O)C1 (stereo unspecified) | i | 15 | i | nt | nt | i
CCCC(=O)c1ccc(N2CCN(C(=O)c3ccccc3)CC2)c(F)c1 | i | i | i | i | i | nt
COc1ccc(CNC(=O)[C@H](C)NC(=O)C2CC(=O)N(c3ccc4c(c3)OCO4)C2)cc1 (stereo partly specified) | i | 14 | i | nt | nt | i
CCC1Sc2ccc(S(=O)(=O)Nc3ccc(OC)c(OC)c3)cc2NC1=O (stereo unspecified) | i | i | i | nt | nt | nt
SMILES | V1aR counter | OXTR potentiate | OXTR ag | zfTRPN1 agonist | TRPML3 agonist | OXTR pot cf
CC1CCN(S(=O)(=O)c2cnc[nH]2)CC1 | i | 8.5 | i | nt | nt | i
CCN(CCNC(=O)c1cc(C)nn1-c1ccccc1)c1ccccc1 | i | i | i | i | i | nt
C[C@H](CO)N1C[C@H](C)[C@@H](CN(C)S(=O)(=O)c2cccs2)Oc2ccc(NC(=O)Nc3ccccc3)cc2C1=O | i | 15 | i | nt | nt | i
COc1ccc(/C=C2/SC(=S)N(NS(=O)(=O)c3ccccc3)C2=O)cc1 | i | i | i | nt | nt | nt
COCCCN1CC(=O)N2C(c3ccccc3)c3[nH]c4ccccc4c3C[C@H]2C1=O (stereo partly specified) | i | 8.7 | i | nt | nt | i
O=S(=O)(c1ccc(Cl)nc1)N1CCCc2ccccc21 | i | 8.3 | i | i | i | i
O=C(Oc1ccc(-c2nnco2)cc1)c1ccc(Br)o1 | i | i | i | nt | nt | nt
O=C(NC1CCCCC1)C1CCN(S(=O)(=O)c2cccc3cccnc23)CC1 | i | 14 | i | i | i | i
CCOC(=O)c1c(C)[nH]c(C)c1C(=O)CN1C(=O)NC2(CCCCCC2)C1=O | i | i | i | nt | nt | nt
COC1CCCCC1Nc1cccc(SC)c1 (stereo unspecified) | i | 12 | i | i | i | i
O=C(NC(Cc1cccc(F)c1)C(=O)O)C1CCCCC1 (stereo unspecified) | i | 8.1 | i | nt | nt | i
CCN(CC)S(=O)(=O)c1ccc(C)c(NC(=O)c2cc(C)oc2C)c1 | i | 13 | i | i | i | i
COc1ccc2nc(NC(=O)CSc3nnc(C)s3)sc2c1 | i | 10 | i | i | i | i
O=C(NCc1cccnc1)c1c(F)c(F)c(F)c(F)c1F | i | i | i | i | i | nt
Cc1oc(-c2ccccc2Cl)nc1CN(C)C(C)c1ccon1 (stereo unspecified) | i | i | i | i | i | nt
O=C1N=C2N(CCN3CCCCC3)c3ccccc3N2/C1=C\c1ccc([N+](=O)[O-])o1 | nt | nt | nt | i | i | nt
O=C(NCc1ccccn1)c1ccc(Cl)c(S(=O)(=O)Nc2ccccc2C(=O)NCc2ccccn2)c1 | i | 14 | i | i | i | i
CCOC(=O)c1cnc2c(ccc3ccccc32)c1NCCCN(C)C | i | i | i | nt | nt | nt
C=CCn1c(SCC(=O)Nc2nc3ccccc3s2)nc(O)c(CC)c1=O | i | i | i | i | i | nt
O=C1c2nccnc2C(=O)N1c1ccc(F)cc1 | i | 10 | i | i | i | i
CCOC(=O)CN1C(=O)S/C(=C/c2ccc3c(c2)n(C)c(=O)n3C)C1=O | i | i | i | i | i | nt
Cc1cccc(/N=C/c2sc3ccccc3c2O)n1 | i | i | i | i | i | nt

Screening results (PubChem)
